According to PubChem BioAssay:
Results filed as inconclusive are left out. Calls of active or inactive are those of the source.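 Rule for the calls, unless noted: active = viability increase at or above a cutoff of the median across tested compounds plus 3 SD (cut at about 8.5% in these data, passing the limit was not always enough); inconclusive = some gains above the cutoff, reason not given; inactive = the rest.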

Experiments:
[1] = S. cerevisiae growth inhibition in permissive medium (OD615), pilot counter-assay for S. cerevisiae lifespan shortening project, permissive growth control (AID 705;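 active = growth inhibition above 25% in both replicates, a cutoff set 3 SD above the mean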); settings: OD615, 24 h, at 10 µM, stronger effect = higher value
Summary of the method: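 System: Engineered DeaD yeast | Buffer or medium: SC raffinose/galactose permissive medium | Incubation: Cells pre-grown 4 h, then 24 h compound exposure, 30 °C humidified | Measured by: Absorbance (optical density) at 615 nm | Read-out: Reduction in yeast growth (OD615)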

[2] = S. cerevisiae growth inhibition in restrictive medium, OD615, pilot screen, restrictive growth control, yeast lifespan reduction project (AID 706;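 active = growth inhibition above a set limit, 3 SD over mean compound inhibition, in both replicates, cut at about 43% in these data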;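 note: modified DeaD lifespan yeast strain shifted to restrictive glucose medium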); settings: OD615, 48 h, at 10 µM, stronger effect = higher value
Summary of the method: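 Material: modified S. cerevisiae; Medium: glucose-based CSMM-D restrictive medium; Compound dosing: one concentration, 10 µM final, 0.25% DMSO; Incubation: 48 h compound exposure at 30 °C; Measured by: OD615.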

[3] = doxorubicin toxicity protection in MRP-1 cells – H69AR cells, CellTiter-Glo, duplicate, MRP-1 activator project, pilot screen (AID 807); settings: H69AR viability with doxorubicin, CellTiter-Glo luminescence; at 10 µM; stronger effect = higher value;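 note: compound pretreatment 18-22 h then 72 h combined with doxorubicin; 0% = doxorubicin alone and 100% = vehicle without doxorubicin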
[4] = viability of HCT116 without oncogenic beta-catenin – human colon tumor cells, pilot screen (AID 823;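 active = cell viability at or below a set limit in both duplicate runs, the limit being the all-compound median minus 4 SD, cut at about 23% in these data, passing the limit was not always enough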;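 note: 0% = wells killed by 20 µM Hyamine and 100% = untreated DMSO cell wells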); settings: HCT116 beta-catenin knockout viability, CellTiter-Glo, 60 h; at 10 µM; stronger effect = lower value
[5] = viability of PTEN-null HCT116 cells – cell-based, HCT116 clonal line, CellTiter-Glo, pilot screen (AID 824;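 active = viability at or below 27.92% in each of two runs, the all-compound median minus 4 SD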;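 note: 0% = 20 µM Hyamine control and 100% = vehicle cell control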); settings: HCT116 PTEN-deleted viability, 60 h, at 10 µM, stronger effect = lower value
[6] = RAM pathway blockade in budding yeast – dse1pr::URA3 reporter, 5-FOA selection, pilot screen (AID 869;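 active = inhibition over a set limit, the all-compound mean plus 3 SD, in both replicate runs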;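 note: 0% = DMSO wells with no growth and 100% = 10 µM 1-NA-PP1 with full growth; RAM network block rescues cells from 5-FOA so hits raise OD615 growth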); settings: S. cerevisiae dse1pr::URA3 5-FOA growth, OD615, 2 d, at 10 µM, stronger effect = higher value
[7] = RAM signaling pathway blockade in yeast – S. cerevisiae, Pdr1DBD-CYC8 efflux-inhibited sensitized strain, primary screen (AID 1298;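 active = RAM network inhibition above 8.4% in each of two replicates, 3 SD over the compound average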;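 note: 0% = DMSO untreated cells without growth and 100% = 10 µM 1-NA-PP1 full growth; higher means more yeast growth rescued from 5-FOA killing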); settings: S. cerevisiae cbk1-as DSE1-URA3 strain, 5-FOA growth OD615, 2 d; at 50 µM; stronger effect = higher value

Cc1cc(C)n2c(Br)c(CN3CC4CC(C3)c3cccc(=O)n3C4)nc2n1 (centres undefined)
inactive: growth inhibition [1] -3.02% | growth inhibition [2] -5.3% | viability increase [3] -2.43% | viability [4] 90.9% | viability [5] 105% | inhibition [6] 1.09% | RAM network inhibition [7] -0.1%

Clc1cccc(CN2CCCCC2c2cccnc2)c1 (centres undefined)
inactive: growth inhibition [1] -8.37% | growth inhibition [2] -2.08% | viability increase [3] 0.65% | viability [4] 81.9% | viability [5] 85.3% | inhibition [6] 1.16% | RAM network inhibition [7] -0.74%

CCOC(=O)N(CC)c1ccc(C(O)(C(=O)OCC)C(F)(F)F)cc1 (centres undefined)
inactive: growth inhibition [1] -2.74% | growth inhibition [2] -2.65% | viability increase [3] -0.35% | viability [4] 92.5% | viability [5] 95.3% | inhibition [6] 0.745% | RAM network inhibition [7] 0.46%

O=c1c2ccccc2nc(-c2ccco2)n1-c1ccccn1
inactive: growth inhibition [1] -12.2% | growth inhibition [2] -7.09% | viability increase [3] -0.82% | viability [4] 107% | viability [5] 95.2% | inhibition [6] 1.16% | RAM network inhibition [7] 3.37%

CCCCCCOc1ccc(CN2CCN(CCO)CC2)cc1
inactive: growth inhibition [1] -16.7% | growth inhibition [2] 2.46% | viability increase [3] -6.03% | viability [4] 60.7% | viability [5] 75.5% | inhibition [6] 2% | RAM network inhibition [7] -1.21%

O=c1c2ccccc2nc(-c2ccco2)n1-c1ccncc1
inactive: growth inhibition [1] -1.4% | growth inhibition [2] 3.59% | viability increase [3] 0.16% | viability [4] 91.8% | viability [5] 97.2% | inhibition [6] 0.635% | RAM network inhibition [7] -0.06%

CN(C)C(=O)Oc1ccc(-c2nnco2)cc1
inactive: growth inhibition [1] 0.38% | growth inhibition [2] -1.25% | viability increase [3] 1.79% | viability [4] 104% | viability [5] 99.7% | inhibition [6] 1.48% | RAM network inhibition [7] 0.73%

O=C(Nc1ccccc1OC(=O)N1CCCCC1)N1CCCCC1
inactive: growth inhibition [1] -8.28% | growth inhibition [2] -4.06% | viability increase [3] -2.07% | viability [4] 97.4% | viability [5] 100% | inhibition [6] 0.8% | RAM network inhibition [7] 3.27%

Cc1ccc2cccc(OC(=O)N(C)c3ccccc3)c2n1
inactive: growth inhibition [1] -4.06% | growth inhibition [2] -4.96% | viability increase [3] -0.64% | viability [4] 95.5% | viability [5] 87.5% | inhibition [6] 1.67% | RAM network inhibition [7] 1.8%

O=C1CC(=O)N(c2ccc(Cl)cc2Cl)C(=O)N1
inactive: growth inhibition [1] -10.7% | growth inhibition [2] 11.2% | viability increase [3] 0.06% | viability [4] 93.2% | viability [5] 91.2% | inhibition [6] 0.19% | RAM network inhibition [7] 1.94%

Nc1ccc(S(=O)(=O)N2CCCCC2c2cccnc2)cc1 (centres undefined)
inactive: growth inhibition [1] -3.15% | growth inhibition [2] 0.935% | viability increase [3] -0.96% | viability [4] 103% | viability [5] 104% | inhibition [6] 0.625% | RAM network inhibition [7] -0.2%

Cn1c(O)c(C=NCCc2c[nH]c3ccccc23)c(=O)n(C)c1=O
inactive: growth inhibition [1] -0.425% | growth inhibition [2] -3.75% | viability increase [3] -2.67% | viability [4] 101% | viability [5] 91.4% | inhibition [6] 1.54% | RAM network inhibition [7] -0.15%

Cn1c(O)c(C(=NCCN2CCCCC2)c2ccccc2Cl)c(=O)n(C)c1=O
inactive: growth inhibition [1] -15% | growth inhibition [2] -13.6% | viability increase [3] -0.81% | viability [4] 87.3% | viability [5] 93.8% | inhibition [6] -0.185% | RAM network inhibition [7] 0.48%

NC(=O)CN1CC(c2ccccc2)CC1=O (centres undefined)
inactive: growth inhibition [1] -5.56% | growth inhibition [2] -19.9% | viability increase [3] -0.3% | viability [4] 105% | viability [5] 98% | inhibition [6] 0.295% | RAM network inhibition [7] 4.63%

c1ccc2c(CN3CCCCCCC3)c[nH]c2c1
inactive: growth inhibition [1] -9.45% | growth inhibition [2] 0.115% | viability increase [3] -6.65% | viability [4] 62.3% | viability [5] 67.8% | inhibition [6] 0.485% | RAM network inhibition [7] 5.27%

CN(C)C(=O)Oc1ccc(OC(=O)N(C)C)cc1
inactive: growth inhibition [1] 1.07% | growth inhibition [2] -14.3% | viability increase [3] 0.6% | viability [4] 104% | viability [5] 99.5% | inhibition [6] 1.02% | RAM network inhibition [7] -0.32%

CN1CCN(c2ncnc3ccc(Br)cc23)CC1
inactive: growth inhibition [1] -1.88% | growth inhibition [2] 5.46% | viability increase [3] -1.88% | viability [4] 94.2% | viability [5] 98.4% | inhibition [6] -0.575% | RAM network inhibition [7] 2.92%
